Test results from ChEMBL document CHEMBL1833814 (Bioorg Med Chem Lett, 2011).

Target: Fatty acid synthase (Homo sapiens, UniProt P49327)
Assay: Inhibition of human FAS assessed as synthesis of long chain fatty acids from malonyl CoA after 60 mins by fluorescence assay
How it was run: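 FAS enzyme prepared from HeLa cells, in enzyme buffer (20 mM K phosphate, 1 mM EDTA, 1 mM DTT, 5% glycerol, pH 7.4). It was preincubated 60 min at 37 °C with compound (0.1% DMSO), 326 µM NADPH and 60 µM acetyl CoA in 100 mM K phosphate, 1 mM EDTA, 1 mM DTT, pH 7.0. The reaction was started with 200 µM malonyl CoA. NADPH consumption was read at 340 nm over 10 min, and the slope (Vmax) was taken.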

Chain of Fatty acid synthase (P49327 whole entry): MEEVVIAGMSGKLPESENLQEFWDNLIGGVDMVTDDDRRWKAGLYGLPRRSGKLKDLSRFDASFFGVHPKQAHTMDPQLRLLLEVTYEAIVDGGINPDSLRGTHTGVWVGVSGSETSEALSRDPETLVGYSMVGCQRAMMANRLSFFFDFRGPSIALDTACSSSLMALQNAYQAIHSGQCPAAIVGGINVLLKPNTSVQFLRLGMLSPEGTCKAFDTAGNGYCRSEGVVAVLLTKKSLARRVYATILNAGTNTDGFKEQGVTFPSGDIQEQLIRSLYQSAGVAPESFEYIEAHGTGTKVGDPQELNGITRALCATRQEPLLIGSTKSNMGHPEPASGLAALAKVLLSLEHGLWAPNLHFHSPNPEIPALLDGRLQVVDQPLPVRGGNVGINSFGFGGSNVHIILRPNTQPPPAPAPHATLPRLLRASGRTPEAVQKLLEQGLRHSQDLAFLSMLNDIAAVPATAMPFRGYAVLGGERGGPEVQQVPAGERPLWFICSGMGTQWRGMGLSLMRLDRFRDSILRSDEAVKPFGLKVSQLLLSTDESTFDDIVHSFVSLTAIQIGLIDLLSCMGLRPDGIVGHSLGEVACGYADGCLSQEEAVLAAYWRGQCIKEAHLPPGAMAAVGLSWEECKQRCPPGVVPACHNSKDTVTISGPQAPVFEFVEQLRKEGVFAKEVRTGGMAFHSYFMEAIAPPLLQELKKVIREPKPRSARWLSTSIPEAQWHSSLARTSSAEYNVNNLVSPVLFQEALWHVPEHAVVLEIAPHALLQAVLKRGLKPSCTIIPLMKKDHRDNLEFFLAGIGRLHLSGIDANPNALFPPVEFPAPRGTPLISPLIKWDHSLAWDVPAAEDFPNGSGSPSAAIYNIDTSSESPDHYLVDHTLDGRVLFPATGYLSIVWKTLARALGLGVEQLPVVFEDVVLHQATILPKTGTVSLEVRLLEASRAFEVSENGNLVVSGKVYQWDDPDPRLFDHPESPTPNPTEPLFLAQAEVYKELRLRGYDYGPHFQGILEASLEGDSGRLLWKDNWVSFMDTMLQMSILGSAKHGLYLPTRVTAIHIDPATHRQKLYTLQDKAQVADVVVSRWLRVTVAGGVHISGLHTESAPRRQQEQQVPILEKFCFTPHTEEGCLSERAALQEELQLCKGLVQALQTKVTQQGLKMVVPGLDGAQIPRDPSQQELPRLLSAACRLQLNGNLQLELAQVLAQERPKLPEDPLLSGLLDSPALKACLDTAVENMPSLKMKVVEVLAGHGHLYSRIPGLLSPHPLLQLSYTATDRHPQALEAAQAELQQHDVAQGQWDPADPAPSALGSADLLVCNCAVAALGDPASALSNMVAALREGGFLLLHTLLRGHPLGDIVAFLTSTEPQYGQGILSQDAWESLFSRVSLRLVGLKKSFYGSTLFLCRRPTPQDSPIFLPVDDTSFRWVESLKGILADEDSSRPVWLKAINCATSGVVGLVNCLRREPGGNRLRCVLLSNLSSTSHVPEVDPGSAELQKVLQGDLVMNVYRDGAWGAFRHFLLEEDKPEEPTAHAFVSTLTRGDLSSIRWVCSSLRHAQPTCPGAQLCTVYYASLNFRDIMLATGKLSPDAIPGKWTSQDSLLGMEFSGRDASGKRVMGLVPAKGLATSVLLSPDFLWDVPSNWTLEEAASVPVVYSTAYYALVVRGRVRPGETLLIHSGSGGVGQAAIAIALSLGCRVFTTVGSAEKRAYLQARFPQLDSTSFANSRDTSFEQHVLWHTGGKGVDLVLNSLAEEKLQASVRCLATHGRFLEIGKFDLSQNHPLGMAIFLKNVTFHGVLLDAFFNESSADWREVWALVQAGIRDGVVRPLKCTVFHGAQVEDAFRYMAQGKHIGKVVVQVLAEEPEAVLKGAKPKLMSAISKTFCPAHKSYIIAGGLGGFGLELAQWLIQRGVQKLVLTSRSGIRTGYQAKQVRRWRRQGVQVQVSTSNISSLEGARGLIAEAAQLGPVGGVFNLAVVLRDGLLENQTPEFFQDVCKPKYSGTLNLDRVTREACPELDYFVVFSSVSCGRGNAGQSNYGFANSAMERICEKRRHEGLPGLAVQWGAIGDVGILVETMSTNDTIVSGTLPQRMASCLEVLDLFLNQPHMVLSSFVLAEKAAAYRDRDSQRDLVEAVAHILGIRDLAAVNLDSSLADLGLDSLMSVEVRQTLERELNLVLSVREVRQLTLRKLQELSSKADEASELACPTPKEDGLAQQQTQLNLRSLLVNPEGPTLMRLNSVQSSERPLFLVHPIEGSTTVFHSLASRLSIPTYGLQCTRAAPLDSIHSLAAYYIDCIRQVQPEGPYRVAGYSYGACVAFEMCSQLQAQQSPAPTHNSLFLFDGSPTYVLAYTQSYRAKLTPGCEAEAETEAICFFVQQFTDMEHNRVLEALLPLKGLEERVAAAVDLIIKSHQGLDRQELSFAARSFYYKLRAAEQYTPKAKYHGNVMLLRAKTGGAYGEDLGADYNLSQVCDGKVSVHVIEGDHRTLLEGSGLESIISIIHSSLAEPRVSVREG

Structure (SMILES) | IC50 [µM]
CN(C(=O)[C@@H]1CC[C@H](NC(=O)C(F)F)C1)c1ccc(-c2nc3ccccc3o2)cc1 | 0.27
CCNC(=O)N[C@H]1CC[C@@H](C(=O)N(C)c2ccc(-c3nc4ccccc4o3)cc2)C1 | 0.53
CC(=O)N[C@H]1CC[C@@H](C(=O)N(C)c2ccc(-c3nc4ccccc4o3)cc2)C1 | 0.2
COCC(=O)N[C@H]1CC[C@@H](C(=O)N(C)c2ccc(-c3nc4ccccc4o3)cc2)C1 | 0.91
CN(C)C(=O)N[C@H]1CC[C@@H](C(=O)N(C)c2ccc(-c3nc4ccccc4o3)cc2)C1 | 0.28
CCNC(=O)N[C@H]1CC[C@@H](C(=O)N(C)c2ccc(-c3nc4ccccc4[nH]3)cc2)C1 | 0.4

Results, then the compound that gave them:

IC50 [µM] | Structure (SMILES)
> 10 | CC(=O)N[C@@H]1CC[C@H](C(=O)N(C)c2ccc(-c3ccccc3)cc2)C1
2 | CN(C)CCCCCC(=O)N[C@H]1CC[C@@H](C(=O)N(C)c2ccc(-c3ccccc3)cc2)C1
0.58 | CN(C)CCCCCC(=O)N[C@H]1CC[C@@H](C(=O)N(C)c2ccc(-c3nc4ccccc4o3)cc2)C1
0.19 | CCC(=O)N[C@H]1CC[C@@H](C(=O)N(C)c2ccc(-c3nc4ccccc4[nH]3)cc2)C1
0.48 | CC(=O)N[C@H]1CC[C@@H](C(=O)N(C)c2ccc(-c3ccccc3)cc2)C1
1.5 | CCNC(=O)N[C@H]1CC[C@@H](C(=O)N(C)c2ccc(-c3ccccc3)cc2)C1
